# Data: ChEMBL document CHEMBL1141756, “3-Nitropropionic acid (3-NPA), a potent antimycobacterial agent from endophytic fungi: is 3-NPA in some plants produced by endophytes?” (J Nat Prod, 2005)
# Counter-ions that a name gives are not always drawn. The source made the active and inactive calls. No cut-off for these calls is given here.
# Key:
# [1] = system: Mycobacterium tuberculosis; assay: Antimycobacterial activity against Mycobacterium tuberculosis H37Ra by microplate alamar blue assay; type: functional
# Outline: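 MABA against M. tuberculosis H37Ra grown in Middlebrook 7H9 broth; MIC read. Isoniazid and kanamycin sulfate run as reference drugs in the same experiment as samples.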
# NCI-H187 [2] = assay: Cytotoxicity against human NCI-H187 cells; type: functional, cell-based
# Outline: (§1)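 Colorimetric cytotoxicity method (Skehan) on Vero, KB, NCI-H187 (small-cell lung cancer) and BC (breast cancer) cells; IC50 derived; ellipticine as reference compound.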
# KB [3] = assay: Cytotoxicity against human KB cells; type: functional, cell-based; outline: as §1
# [4] = Cytotoxicity against human BC cells; type: functional, cell-based; outline: as §1
# Vero [5] = assay: Cytotoxicity against african green monkey Vero cells; type: functional, cell-based; conditions: Chlorocebus sabaeus; outline: as §1
# KB [6] = assay: Cytotoxicity against human KB cells at 167.9 uM; type: functional, cell-based
# Outline: (§2)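 BC, KB and NCI-H187 cells tested at 167.9 µM using the Skehan colorimetric cytotoxicity method; ellipticine reference.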
# BC = assay: Cytotoxicity against human BC cells at 167.9 uM; type: functional, cell-based; outline: as §2
# Vero [7] = assay: Cytotoxicity against african green monkey Vero cells at 419.8 uM; type: functional, cell-based; conditions: Chlorocebus sabaeus
# Outline: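 Vero cells tested at 419.8 µM using the Skehan colorimetric cytotoxicity method; ellipticine reference.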
# NCI-H187 [8] = assay: Cytotoxicity against human NCI-H187 cells at 167.9 uM; type: functional, cell-based; outline: as §2
compound,measurement,setting,value
NC[C@H]1O[C@H](O[C@H]2[C@H](O)[C@@H](O[C@H]3O[C@H](CO)[C@@H](O)[C@H](N)[C@H]3O)[C@H](N)C[C@@H]2N)[C@H](O)[C@@H](O)[C@@H]1O [KANAMYCIN SULFATE],MIC,[1],3.4 µM
Cc1c2ccncc2c(C)c2c1[nH]c1ccccc12 [ELLIPTECINE],IC50,NCI-H187 [2],800 nM
same,IC50,KB [3],800 nM
same,IC50,[4],800 nM
same,IC50,Vero [5],800 nM
NNC(=O)c1ccncc1 [ISONIAZID],MIC,[1],0.29 µM
O=C(O)CC[N+](=O)[O-],Activity,KB [6],inactive
same,Activity,BC,inactive
same,MIC,[1],3.3 µM
same,Activity,Vero [7],inactive
same,Activity,NCI-H187 [8],inactive
